Hits are enriched below; roughly 4.3% of the tested compounds scored in any of these assays.
Lipid droplet – inhibitors of hepatocyte lipid droplet formation, primary screen, imaging, high-throughput imaging, BODIPY stain; AML12 mouse hepatocytes, oleate lipid droplets; inhibition, % at 6.5 µM; 240,000 compounds, 0.4% hits; AID 1656, 2009;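 active = lipid droplet intensity inhibited by at least 50%, with more than 500 cells counted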
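Assay system: AML12 mouse liver cells | Compound dosing: One dose, 6.5 µM compound | Read-out basis: Droplet intensity reduction, % inhibition | Measured by: Fluorescence imaging, 20x objective, two fields per well | Schedule: Overnight treatment with compound plus oleate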
SR-BI DiI inh – inhibitors of SR-BI mediated HDL lipid uptake, primary screen, ldlA[mSR-BI] cells, fluorescence, single point | Scavenger receptor class B member 1 (Mus musculus), Q61009 | ldlA[mSR-BI] CHO cells, DiI-HDL uptake fluorescence, 3 h | inhibition, % at 12.5 µM | 320,000 compounds, 0.96% hits;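 active = mean replicate inhibition of at least 70% and a set share of replicates each scoring 70 or more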
SR-BI uptake up – activators of SR-BI mediated DiI-HDL uptake, primary screen, ldlA[mSR-BI] CHO cells, DiI fluorescence; activation, % at 12.5 µM; 3 h; 100 = double the neutral-control signal; 320,000 compounds, 0.096% hits;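 active = mean replicate activation of at least 60% and every replicate at or above 60%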
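Assay system: LDL receptor-deficient CHO ldlA cells overexpressing murine SR-BI / Medium: BSA-supplemented, HEPES-buffered Ham's F12, pH 7.4 / Probe or stimulus: DiI-labelled HDL at 10 µg/mL final / Timing: compound with DiI-HDL co-incubation, 3 h at 37 °C / Technique: bottom-read cell fluorescence after medium removal, ex 550/em 595 nm / Measure: HDL uptake via cellular fluorescence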
Yeast superoxide – reduction of superoxide in aged yeast, primary screen, HTS. S. cerevisiae aged cells, superoxide DHE fluorescence; active compounds read low. superoxide response (% of plate mean), % at 10 µM. 330,000 compounds, 0.18% hits. AID 2690, 2010;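 active = superoxide response under a set limit, about three screen SD below normal, cut at about 65% in these data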;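 note: yeast aged for seven days with compound at 30 °C before DHE staining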
SMARCA2 activ – SMARCA2 (BRM) function activators, primary screen, cell-based, luminescence, high throughput; AID 652017, 2013; 370,000 compounds, 1% hits; activation, % at 9.1 µM; MG213 cells, MMTV-luciferase reporter, dexamethasone, overnight; in the data active = activation above about 7.8%
AHR act – AHR activators, primary screen, cell-based, luminescence, luciferase reporter, human; Aryl hydrocarbon receptor (Homo sapiens), P35869; 320,000 compounds, 2.5% hits; activation, % at 5 µM; AHR-responsive luciferase reporter cells; in the data active = activation above about 47%
Target sequence (P35869 whole entry, looked up): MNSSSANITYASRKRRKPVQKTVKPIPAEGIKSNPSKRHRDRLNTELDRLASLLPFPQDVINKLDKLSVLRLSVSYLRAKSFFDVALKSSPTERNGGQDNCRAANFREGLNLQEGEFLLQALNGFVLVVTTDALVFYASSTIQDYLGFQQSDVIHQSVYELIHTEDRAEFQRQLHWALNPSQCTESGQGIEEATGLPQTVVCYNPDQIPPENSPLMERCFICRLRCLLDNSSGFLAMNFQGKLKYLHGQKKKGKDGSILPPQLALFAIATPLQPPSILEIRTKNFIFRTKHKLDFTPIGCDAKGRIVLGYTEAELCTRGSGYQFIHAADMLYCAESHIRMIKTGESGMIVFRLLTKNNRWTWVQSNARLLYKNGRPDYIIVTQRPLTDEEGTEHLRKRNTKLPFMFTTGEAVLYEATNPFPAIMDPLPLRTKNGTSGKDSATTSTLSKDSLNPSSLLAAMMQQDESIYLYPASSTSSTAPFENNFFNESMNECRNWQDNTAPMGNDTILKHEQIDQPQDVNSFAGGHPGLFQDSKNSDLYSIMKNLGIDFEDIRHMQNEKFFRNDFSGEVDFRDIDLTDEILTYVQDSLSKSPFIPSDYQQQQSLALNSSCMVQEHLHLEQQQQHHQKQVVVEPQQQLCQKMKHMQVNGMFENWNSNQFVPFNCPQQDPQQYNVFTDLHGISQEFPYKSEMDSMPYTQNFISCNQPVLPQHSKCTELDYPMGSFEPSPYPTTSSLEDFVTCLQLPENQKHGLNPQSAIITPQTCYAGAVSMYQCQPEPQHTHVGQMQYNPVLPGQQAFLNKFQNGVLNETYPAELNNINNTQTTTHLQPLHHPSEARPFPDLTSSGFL
Of the large screens only hits and unclear results are named; the others gave an inactive call.

CCc1cc(=O)oc2cc(OC(C)=O)cc(OC(C)=O)c12	none
CCC(=O)N1CCN(C(C)=O)C1c1ccccc1 (configuration not stated)	none
Cc1ccc(NC(=O)CSc2ccc3nnc(-c4cccnc4)n3n2)cc1	AHR act 63
Cc1c(C(=O)NCCCn2ccnc2)oc2ccccc12	AHR act 59
Cc1nnc(-c2cccc(Br)c2)c2cn(-c3ccccc3)nc12	AHR act 48
CCOc1ccc(-n2c(SCC(=O)Nc3ccc4c(c3)OCCO4)nnc2-c2ccncc2)cc1	none (no result: Lipid droplet, SR-BI DiI inh, SR-BI uptake up, Yeast superoxide, AHR act)
O=C(/C=C/c1ccco1)Nc1cccnc1	AHR act 71
O=C(N/N=C/c1ccc(F)cc1)c1cccc(NC(=O)c2ccc(F)cc2)c1	SR-BI DiI inh 72, AHR act 60
O=S(=O)(CC1NCc2ccccc21)NCc1ccc(F)cc1 (configuration not stated)	none (no result: Lipid droplet, SR-BI DiI inh, SR-BI uptake up, Yeast superoxide, AHR act)
Cc1nnc(-c2cccc(Br)c2)c2cn(-c3ccc(Br)cc3)nc12	AHR act 89 (no result: Lipid droplet)
Cc1ccc(-c2cc(C(=O)O)c3cc(Br)ccc3n2)o1	none (no result: SR-BI DiI inh, SR-BI uptake up)
Cc1ccc(NC(=O)Nc2cc(S(C)(=O)=O)ccc2Cl)cc1	AHR act 47
CSc1ccccc1NC(=O)c1ccoc1C	none
CCCCNS(=O)(=O)/C=C/c1ccccc1CCNC(=O)OC(C)(C)C	none (no result: Lipid droplet, SR-BI DiI inh, SR-BI uptake up, Yeast superoxide, AHR act)
Cc1nc2ccccc2c2c1C(=O)N(c1cccc(C(=O)O)c1)C2=O	none
Cc1nc(N2CCC(C)CC2)c2c(C)c(C(=O)Nc3ccc(C(F)(F)F)cc3)sc2n1	SR-BI DiI inh 75
N#CC(C(=O)Nc1ccccc1)=C1Nc2ccccc2N1	AHR act 78
CCN1CCN(C2=C(NS(=O)(=O)c3ccc(C)cc3)C(=O)c3ccccc3C2=O)CC1	none
O=C(C(=O)N1CCCc2ccccc21)c1c[nH]c2ccccc12	AHR act 50 (no result: Lipid droplet)
O=C(CN1C(=O)N/C(=C\c2ccccc2OCc2ccc(C(=O)O)cc2)C1=O)Nc1ccc(F)cc1	none
Cn1c(=N)n(CC(=O)O)c2ccccc21	none
Cc1cccc(N2CCN(C(=O)C3CCN(c4ncnc5c4nc4n5CCCCC4)CC3)CC2C)c1 (configuration not stated)	SR-BI DiI inh 71
Cc1cc(=O)oc2c1c(C)nn2-c1ccc(Br)cc1	AHR act 67
O=C(CSc1ccc2nnc(-c3ccccn3)n2n1)Nc1ccc2c(c1)OCO2	AHR act 53
Cc1ccc2[nH]cc(CCNC(=O)c3ccco3)c2c1	AHR act 97
FC(F)Oc1ccc(NC(=S)N2CCc3ccccc32)cc1	AHR act 51
Cc1cc2c(c(=O)o1)[C@@]1(C(=O)N(C)c3ccccc31)C1=C(CCC1=O)O2	none (no result: Lipid droplet, SR-BI DiI inh, SR-BI uptake up, Yeast superoxide, AHR act)
C=CCn1c(=N)n(CC(=O)c2ccc(OC)cc2)c2ccccc21	AHR act 67 (no result: SR-BI DiI inh, SR-BI uptake up)
Cc1ccc(Nc2nc(C)nc3c2oc2ccccc23)cc1	AHR act 61
Cc1nc(NCCc2ccccc2)c2oc3ccccc3c2n1	AHR act 64
COc1ccc(OCC(C)CN2CCC(C(O)(c3ccccc3)c3ccccc3)CC2)cc1 (configuration not stated)	none (no result: Lipid droplet, SR-BI DiI inh, SR-BI uptake up, Yeast superoxide, AHR act)

High-throughput results as filed in PubChem.
